Reference: PubChem BioAssay
The other results are listed elsewhere or left out. The source made the active and inactive calls. Unless noted, the rule behind the calls is not given here.

What was measured:
[1] = inhibition of Brca1/Bard1 split-luciferase complementation, confirmation, counter-screen for Mdm2/MdmX interaction inhibitor project, luminescence, single concentration (AID 504668); details: Brca1/Bard1 bimolecular luciferase complementation counterscreen, at 8 µM, stronger effect = higher value
PEG-3 [2] = biological target: PEG-3 (UniProt Q6IN02); assay: Peg3 promoter luciferase inhibitors, potency, dose response, cell-based, HeLa, CREF/GAPDH counter-screen panel (AID 624167); details: CREF/GAPDH counter-screens; HeLa PEG-Prom luciferase reporter, overnight, run 1, dose range 1, at 100 µM (top of the series) unless noted
PEG-3 [3] = biological target: PEG-3 (UniProt Q6IN02); assay: as above; details: CREF/GAPDH counter-screens; HeLa PEG-Prom luciferase reporter, overnight, run 2, dose range 1, at 100 µM (top of the series) unless noted
[4] = inhibitors of PAF-induced NF-kB signaling, retest, confirmation, cell-based, GFP fluorescence, single concentration (AID 602472; in the data active = inhibition above about 40%;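 note: stimulus PAF is a Pseudomonas aeruginosa filtrate and not platelet activating factor; plate controls were DMSO wells with stimulus for no effect and unstimulated DMSO wells for full effect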); details: KKLEB CF airway cells, overnight, at 5 µM, stronger effect = higher value
In short: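 Material – KKLEB NFkB-GFP reporter cells · Buffer or medium – medium with 2% FBS for cells, serum-free medium for stimulus · Incubation – 2 h pretreatment, overnight stimulation · Signal – reporter fluorescence (GFP) · Also added – Pseudomonas aeruginosa filtrate (PAF) as NFkB-activating stimulus · Doses – 5 µM single dose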

[5] = inhibitors of PAF-induced NFkB signaling in CF airway cells, dose response, cell-based, uHTS hits, panel, cytotoxicity readout (AID 624344); details: CF bronchial epithelial cells, PAF-induced NFkB reporter inhibition, with PAF, run 1; at 79 µM (top of the series) unless noted
[6] = as above; details: CF bronchial epithelial cells, PAF-induced NFkB reporter inhibition, with PAF, run 2; at 79 µM (top of the series) unless noted
Rat fibroblasts (CREF) [7] = assay: Peg3 promoter luciferase inhibitors, potency, dose response, cell-based, HeLa, CREF/GAPDH counter-screen panel (AID 624167); details: CREF/GAPDH counter-screens; run 1, dose range 1, at 100 µM (top of the series)
Rat fibroblasts (CREF) [8] = assay: as above; details: CREF/GAPDH counter-screens; run 2, dose range 1, at 100 µM (top of the series)

Chain of PEG-3 (Q6IN02 whole entry, looked up): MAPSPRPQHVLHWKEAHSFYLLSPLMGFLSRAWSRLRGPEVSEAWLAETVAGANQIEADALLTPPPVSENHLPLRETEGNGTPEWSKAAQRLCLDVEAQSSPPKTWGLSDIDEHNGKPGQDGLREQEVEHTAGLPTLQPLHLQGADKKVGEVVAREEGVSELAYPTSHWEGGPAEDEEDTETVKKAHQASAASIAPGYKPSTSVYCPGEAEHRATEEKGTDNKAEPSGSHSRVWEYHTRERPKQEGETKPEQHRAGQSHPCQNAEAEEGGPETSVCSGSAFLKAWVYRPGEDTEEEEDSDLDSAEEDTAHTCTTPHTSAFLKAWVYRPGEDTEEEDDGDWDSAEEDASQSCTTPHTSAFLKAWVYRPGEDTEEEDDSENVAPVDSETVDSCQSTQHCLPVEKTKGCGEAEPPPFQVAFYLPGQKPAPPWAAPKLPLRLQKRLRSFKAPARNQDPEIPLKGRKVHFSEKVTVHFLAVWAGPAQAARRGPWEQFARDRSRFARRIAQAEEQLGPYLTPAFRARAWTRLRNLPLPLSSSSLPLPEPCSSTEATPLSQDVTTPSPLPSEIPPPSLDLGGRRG

For `COc1ccc(C(O)(CC(C)C)C(CN2CCOCC2)c2ccccc2)cc1` (centres undefined), the inhibition [1] was 30.5% (active), the inhibition (PEG-3 [2]) was 100% and the inhibition (PEG-3 [3]) was 100%.

For `C=C(C)Cn1c(SCC(=O)N/N=C/c2c(O)ccc3ccccc23)nc2ccccc2c1=O`, the inhibition [1] was 31.4% (active), the inhibition (PEG-3 [2]) was 54.6% and the inhibition (PEG-3 [3]) was 7.84%.

In the case of `Cc1ccc2occ(/C=N/NC(=O)c3ccccc3C)c(=O)c2c1`, the inhibition [1] is reported as 34.4% (active), the inhibition [4] is reported as 94.8% (active) and the inhibition [5] is reported as 102%. It also gave an inhibition [6] of 110%.

In the case of `O=C(/C=C/Nc1ccccc1Br)c1ccccn1`, the inhibition [1] is reported as 24% (active), the inhibition (PEG-3 [2]) is reported as 96.6% and the inhibition (PEG-3 [3]) is reported as 99.5%. It also gave an inhibition (Rat fibroblasts (CREF) [7]) of 97.6% and an inhibition (Rat fibroblasts (CREF) [8]) of 98.9%.

With `COc1cc(/C=C/c2ccc3cccc(O)c3n2)c(Br)cc1O` the inhibition [1] was 29.2% (active), the inhibition (PEG-3 [2]) was 99.5% and the inhibition (PEG-3 [3]) was 96.1%.

With `COC(=O)[C@@H]1[C@@H](C#N)C2(c3ccccc3-c3ccccc32)N(c2ccc(Cl)cc2)N1C#N` the inhibition [1] was 32.8% (active).

In the case of `O=C1c2ccccc2S(=O)(=O)N1Cc1nc2ccccc2s1`, the inhibition [1] is reported as 32.9% (active), the inhibition (PEG-3 [2]) is reported as 101% and the inhibition (PEG-3 [3]) is reported as 83.4%.

For `CN(Cc1ccccc1)C(=O)c1ccc(NC(=O)C2CCN(C(=O)OC(C)(C)C)CC2)cc1`, the inhibition [1] was 31.6% (active).

In the case of `COc1ccc(-c2cn[nH]c2-c2ccc(OC)cc2)cc1`, the inhibition [1] is reported as 35.1% (active), the inhibition [4] is reported as 69.3% (active) and the inhibition [5] is reported as 104%. The inhibition [6] was 104%.

In the case of `COc1ccccc1C(=O)Nc1nc2ccccc2s1`, the inhibition [1] is reported as 31.7% (active), the inhibition (PEG-3 [2]) is reported as 101% and the inhibition (PEG-3 [3]) is reported as 98%. The inhibition (Rat fibroblasts (CREF) [7]) was 100% and the inhibition (Rat fibroblasts (CREF) [8]) was 99.5%.

In the case of `CCN(CC)c1ccc2nc3ccc(N)cc3[n+](-c3ccccc3)c2c1`, the inhibition [1] is reported as 23.6% (active), the inhibition (PEG-3 [2]) is reported as 101% and the inhibition (PEG-3 [3]) is reported as 102%.

In the case of `Cc1ccc(C(=O)O/N=C(\N)c2ccccn2)cc1`, the inhibition [1] is reported as 34% (active), the inhibition (PEG-3 [2]) is reported as 102% and the inhibition (PEG-3 [3]) is reported as 100%. For the same molecule, the inhibition (Rat fibroblasts (CREF) [7]) was 100% and the inhibition (Rat fibroblasts (CREF) [8]) was 101%.

In the case of `O=C(CCCN1C(=O)/C(=C\c2cccs2)SC1=S)Nc1ccc(O)cc1`, the inhibition [1] is reported as 31.8% (active).

With `Cc1nnc(NC(=O)Nc2ccc(Cl)c(Cl)c2)s1` the inhibition [1] was 33.4% (active), the inhibition [4] was 68% (active) and the inhibition [5] was 91.7%. It also gave an inhibition [6] of 87.1%.

In the case of `O=C(Nc1ccc([N+](=O)[O-])cc1)C(=O)Nc1cccc(C(=O)O)c1`, the inhibition [1] is reported as 31% (active), the inhibition (PEG-3 [2]) is reported as 92.5% and the inhibition (PEG-3 [3]) is reported as 95%. For the same molecule, the inhibition (Rat fibroblasts (CREF) [7]) was 97.5% and the inhibition (Rat fibroblasts (CREF) [8]) was 96.8%.

With `CCN1C(=O)C(=Cc2cccc(OC)c2Oc2ccc([N+](=O)[O-])cc2[N+](=O)[O-])SC1=S` the inhibition [1] was 27.9% (active), the inhibition (PEG-3 [2]) was 21.1% and the inhibition (PEG-3 [3]) was 46.1%.

In the case of `O=C(N/N=C\c1c(O)ccc2ccccc12)c1ccc(Cn2cccn2)o1`, the inhibition [1] is reported as 24.8% (active), the inhibition (PEG-3 [2]) is reported as 84.9% and the inhibition (PEG-3 [3]) is reported as 75.1%. For the same molecule, the inhibition (Rat fibroblasts (CREF) [7]) was 51.2% and the inhibition (Rat fibroblasts (CREF) [8]) was 41.5%.

With `Brc1ccc2ncnc(NCc3cccnc3)c2c1` the inhibition [1] was 26.8% (active), the inhibition [4] was 69.2% (active) and the inhibition [5] was 105%. The inhibition [6] was 94.9%.

With `CCC(=O)NC(c1ccc(C)cc1)c1ccc2cccnc2c1O` (centres undefined) the inhibition [1] was 23.7% (active), the inhibition (PEG-3 [2]) was -12.7% and the inhibition (PEG-3 [3]) was 50.5%. It also gave an inhibition (Rat fibroblasts (CREF) [7]) of 16.7% and an inhibition (Rat fibroblasts (CREF) [8]) of 31.4%.

With `CC(C)(c1ccccc1)c1ccc(OCC(O)CNC2CCN(Cc3ccccc3)CC2)cc1` (centres undefined) the inhibition [1] was 35.2% (active), the inhibition (PEG-3 [2]) was 102% and the inhibition (PEG-3 [3]) was 98.9%.

In the case of `COc1ccc(C(=O)O/N=C(\N)c2ccccn2)cc1`, the inhibition [1] is reported as 24.2% (active), the inhibition (PEG-3 [2]) is reported as 99.1% and the inhibition (PEG-3 [3]) is reported as 101%. It also gave an inhibition (Rat fibroblasts (CREF) [7]) of 98.2% and an inhibition (Rat fibroblasts (CREF) [8]) of 99.2%.

With `COC(=O)Cc1[nH]n(-c2nc3ccccc3s2)c(=O)c1C(C)=Nc1ccc(C)cc1` the inhibition [1] was 32.2% (active), the inhibition (PEG-3 [2]) was 80.3% and the inhibition (PEG-3 [3]) was 83.8%. For the same molecule, the inhibition (Rat fibroblasts (CREF) [7]) was 78.5% and the inhibition (Rat fibroblasts (CREF) [8]) was 80.2%.

For `Cc1cc(C=C2C(=O)c3ccccc3C2=O)c(C)n1-c1ccccc1`, the inhibition [1] was 34.3% (active), the inhibition (PEG-3 [2]) was 62.9% and the inhibition (PEG-3 [3]) was 80.6%.

For `COc1ccc2c(C(=O)CCl)c[nH]c2c1`, the inhibition [1] was 24.1% (active).
